According to ChEMBL document CHEMBL1938261, “Discovery of novel α7 nicotinic acetylcholine receptor ligands via pharmacophoric and docking studies of benzylidene anabaseine analogs” (Bioorg Med Chem Lett, 2012):

How the values were obtained:
[1] = target: T1, Neuronal acetylcholine receptor; alpha4/beta2 (Homo sapiens, UniProt P17787+P43681); experiment: Displacement of [3H]epibatidine from human alpha4beta2 nAchR expressed in SH-EP1 cells at 5 uM; assay type: cell-based
Outline: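 Percent inhibition of control [3H]-epibatidine binding to human α4β2 expressed in SH-EP1 cells, with test compound at 5 μM. Reported ± standard error, with replicate number per value.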

[2] = Displacement of [3H]methyllycaconitine from rat alpha7 nAchR in rat hippocampal membrane; assay type: cell membranes, Hippocampus
Outline: (§1)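 α7 sites on rat hippocampal membranes, labelled with [3H]-methyllycaconitine. Inhibition of binding measured over a seven-point dose-response curve, with replicates averaged at each point. IC50 taken by least-squares non-linear regression against log concentration. Ki given ± standard error, with replicate number per value.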

Rattus norvegicus = species: Rattus norvegicus; experiment: (§2) Partial agonist activity at rat alpha7 nAchR by patch clamp assay; assay type: functional
[3] = as §2; assay type: functional
[4] = target: T1, Neuronal acetylcholine receptor; alpha4/beta2; experiment: Displacement of [3H]epibatidine from human alpha4beta2 nAchR expressed in SH-EP1 cells; assay type: cell-based
Outline: as §1, with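 “Human α4β2 heterologously expressed in SH-EP1 cells,” for “α7 sites on rat hippocampal membranes,”, “[3H]-epibatidine.” for “[3H]-methyllycaconitine.”, “reported” for “given”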

[5] = target: Neuronal acetylcholine receptor; alpha3/beta4 (Homo sapiens) (UniProt P30926+P32297); experiment: Displacement of [3H]epibatidine from human alpha3beta4 nAchR expressed in SH-SY5Y cells at 5 uM; assay type: cell-based
Outline: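 Radioligand displacement using [3H]-epibatidine on SH-SY5Y cell membranes (ganglion-type nicotinic receptors). Compounds tested at 5 μM; percent inhibition of control radioligand binding reported, with the number of replicates given for each result.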

T1 sequence (P17787 whole entry): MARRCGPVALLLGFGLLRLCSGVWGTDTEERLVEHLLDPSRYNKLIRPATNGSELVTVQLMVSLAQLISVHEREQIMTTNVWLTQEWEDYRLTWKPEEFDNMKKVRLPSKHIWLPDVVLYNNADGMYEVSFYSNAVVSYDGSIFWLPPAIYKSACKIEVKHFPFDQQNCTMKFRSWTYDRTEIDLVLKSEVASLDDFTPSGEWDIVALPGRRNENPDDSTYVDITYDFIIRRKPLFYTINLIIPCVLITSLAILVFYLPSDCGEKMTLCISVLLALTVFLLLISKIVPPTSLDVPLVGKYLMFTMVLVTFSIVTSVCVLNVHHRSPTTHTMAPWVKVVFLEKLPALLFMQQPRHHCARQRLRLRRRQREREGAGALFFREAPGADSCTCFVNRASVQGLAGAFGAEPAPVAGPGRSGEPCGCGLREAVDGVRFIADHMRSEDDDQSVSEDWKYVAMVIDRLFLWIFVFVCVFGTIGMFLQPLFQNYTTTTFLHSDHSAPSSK
T1 sequence (P43681 whole entry): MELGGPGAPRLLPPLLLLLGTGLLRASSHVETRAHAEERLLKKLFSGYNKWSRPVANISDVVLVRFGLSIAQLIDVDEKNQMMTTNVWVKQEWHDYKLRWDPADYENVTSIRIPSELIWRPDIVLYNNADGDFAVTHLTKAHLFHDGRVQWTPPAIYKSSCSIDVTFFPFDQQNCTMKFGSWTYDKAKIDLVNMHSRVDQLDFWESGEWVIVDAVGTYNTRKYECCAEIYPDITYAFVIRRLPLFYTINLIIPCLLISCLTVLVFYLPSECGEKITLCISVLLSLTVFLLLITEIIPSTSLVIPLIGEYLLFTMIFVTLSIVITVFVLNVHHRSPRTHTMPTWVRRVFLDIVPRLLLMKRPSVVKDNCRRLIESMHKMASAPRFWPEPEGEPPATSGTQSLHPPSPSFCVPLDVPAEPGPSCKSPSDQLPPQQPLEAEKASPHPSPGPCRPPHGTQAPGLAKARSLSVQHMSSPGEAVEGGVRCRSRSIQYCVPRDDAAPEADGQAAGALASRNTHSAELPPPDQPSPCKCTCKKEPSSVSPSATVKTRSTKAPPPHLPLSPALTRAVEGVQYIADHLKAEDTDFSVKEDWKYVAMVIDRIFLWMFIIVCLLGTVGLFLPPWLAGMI

Structure (SMILES) | inhibition [1] [%] | Ki [2] [nM] | further results
Nc1c(C2=NC3(CN2)CN2CCC3CC2)oc2ccccc12 (stereo not given) | 9 | 120 | –
O=C1CC(c2cccs2)=NCC2(CN3CCC2CC3)N1 (stereo not given) | 20 | 58 | –
O=C1NCC2(CN3CCC2CC3)NC(=O)C1c1ccccc1 (stereo not given) | 2 | – | –
Oc1c(C2=NC3(CN2)CN2CCC3CC2)oc2ccccc12 (stereo not given) | 32 | 7 | Emax (Rattus norvegicus): 53%; EC50 [3]: 600 nM
Oc1ccccc1C1=NC2(CN1)CN1CCC2CC1 (stereo not given) | 4 | 290 | –
COc1ccc(/C=C2\CCCN=C2c2cccnc2)c(OC)c1 [GTS-21] | – | 1300 | Ki [4]: 51 nM
c1ccc(C2=NC3(CN2)CN2CCC3CC2)cc1 (stereo not given) | 11 | – | –
COc1ccc(C2=NCC3(CN4CCC3CC4)NC(=O)C2)cc1 (stereo not given) | 42 | 42 | –
COc1cc(O)ccc1/C=C1\CCCN=C1c1cccnc1 | 97 | – | inhibition [5]: 75%
C1=NCC2(CN3CCC2CC3)NC=C1c1ccccc1 (stereo not given) | 6 | – | –
O=C1CC(c2ccco2)=NCC2(CN3CCC2CC3)N1 (stereo not given) | 14 | 150 | –
COc1ccccc1C1=NCC2(CN3CCC2CC3)NC(=O)C1 (stereo not given) | 7 | 110 | –
OC1=CC(c2ccccc2)=NCC2(CN3CCC2CC3)N1 (stereo not given) | 15 | 140 | –
O=C1CC(c2ccc(Br)s2)=NCC2(CN3CCC2CC3)N1 (stereo not given) | 62 | 77 | –
c1ccc2oc(C3=NC4(CN3)CN3CCC4CC3)cc2c1 (stereo not given) | 4 | – | –
COc1cccc(C2=NCC3(CN4CCC3CC4)NC(=O)C2)c1 (stereo not given) | 12 | 87 | –
